Measured values reported in ChEMBL document CHEMBL3046055, “Synthesis and herbicidal activity of novel N-(2,2,2)-trifluoroethylpyrazole derivatives” (J Agric Food Chem, 2010).

Columns and labels:
Digitaria sanguinalis [1] = assay: Herbicidal activity against Digitaria sanguinalis (hairy crabgrass) assessed as inhibition of fresh weed plant weights at 600 g ai/ha using pre-emergence treatment protocol under greenhouse conditions relative to untreated control; assay type: functional
In short: (§1)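 Pre-emergence test in plastic pots kept in a greenhouse at 22-25 °C. Fresh weight of aerial plant parts was measured 20 days later, and percent inhibition calculated relative to water-sprayed controls. Metolachlor served as the positive control. Three replicates were run per concentration.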

Portulaca oleracea [2] = assay: Herbicidal activity against Portulaca oleracea assessed as inhibition of root growth at […] measured 7 days post treatment; assay type: functional; parameters: dose or concentration left out as unconfirmed; conditions: 168 h, read-out: GI
Echinochloa crus-galli [3] = assay: Herbicidal activity against Echinochloa crus-galli (barnyard grass) assessed as inhibition of fresh weed plant weights at 600 g ai/ha using pre-emergence treatment protocol under greenhouse conditions relative to untreated control; assay type: functional; in short: as §1
Echinochloa crus-galli [4] = assay: Herbicidal activity against Echinochloa crus-galli (barnyard grass) assessed as inhibition of root growth at […] measured 7 days post treatment; assay type: functional; parameters: dose or concentration left out as unconfirmed; conditions: 168 h, read-out: GI
Echinochloa crus-galli [5] = assay: Herbicidal activity against Echinochloa crus-galli (barnyard grass) assessed as inhibition of shoot growth at […] measured 7 days post treatment; assay type: functional; parameters: dose or concentration left out as unconfirmed; conditions: 168 h, read-out: GI
Portulaca oleracea [6] = assay: Herbicidal activity against Portulaca oleracea assessed as inhibition of shoot growth at […] measured 7 days post treatment; assay type: functional; conditions: 168 h, read-out: GI
In short: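 Petri-dish agar assay. A 10 g/L stock of compound in acetone was mixed into molten agar; the untreated control was agar without compound. Seeds were placed on the agar surface and the cups were covered with glass lids. Incubation was 25 ± 1 °C, 50-55% RH, 12 h light/12 h dark, for 7 days. Root and shoot lengths were measured and growth inhibition calculated against the control, in three replicates.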

Zea mays [7] = assay: Toxicity against Zea mays var. SHEN DAN 17 (maize) assessed induction of crop injury at 1404 g ai/ha using pre-emergence treatment protocol under field trials conditions measured 30 days post soil treatment; assay type: organism-based; conditions: in vivo, other, 720 h
Convolvulus arvensis = assay: Herbicidal activity against Convolvulus arvensis assessed as inhibition of fresh weed plant weights at 1404 g ai/ha using pre-emergence treatment protocol under field trials conditions measured 30 days post soil treatment relative to untreated control; assay type: functional; conditions: 720 h
Portulaca oleracea [8] = assay: Herbicidal activity against Portulaca oleracea assessed as inhibition of fresh weed plant weights at 1404 g ai/ha using pre-emergence treatment protocol under field trials conditions measured 30 days post soil treatment relative to untreated control; assay type: functional; conditions: 720 h
Eleusine indica [9] = assay: Herbicidal activity against Eleusine indica assessed as inhibition of fresh weed plant weights at 1404 g ai/ha using pre-emergence treatment protocol under field trials conditions measured 30 days post soil treatment relative to untreated control; assay type: functional; conditions: 720 h
Echinochloa crus-galli [10] = assay: Herbicidal activity against Echinochloa crus-galli (barnyard grass) assessed as inhibition of fresh weed plant weights at 1404 g ai/ha using pre-emergence treatment protocol under field trials conditions measured 30 days post soil treatment relative to untreated control; assay type: functional; conditions: 720 h
Digitaria sanguinalis [11] = assay: Herbicidal activity against Digitaria sanguinalis (hairy crabgrass) assessed as inhibition of fresh weed plant weights at 1404 g ai/ha using pre-emergence treatment protocol under field trials conditions measured 30 days post soil treatment relative to untreated control; assay type: functional; conditions: 720 h
Zea mays [12] = assay: Toxicity against Zea mays var. SHEN DAN 17 (maize) assessed as inhibition of fresh weed plant weights at 600 g ai/ha using pre-emergence treatment protocol under greenhouse conditions relative to untreated control; assay type: organism-based; conditions: in vivo, other; in short: as §1
Zea mays [13] = assay: Toxicity against Zea mays var. SHEN DAN 17 (maize) assessed as inhibition of fresh weed plant weights at 300 g ai/ha using pre-emergence treatment protocol under greenhouse conditions relative to untreated control; assay type: organism-based; conditions: in vivo, other; in short: as §1
Portulaca oleracea [14] = assay: Herbicidal activity against Portulaca oleracea assessed as inhibition of fresh weed plant weights at 600 g ai/ha using pre-emergence treatment protocol under greenhouse conditions relative to untreated control; assay type: functional; in short: as §1
Portulaca oleracea [15] = assay: Herbicidal activity against Portulaca oleracea assessed as inhibition of fresh weed plant weights at 300 g ai/ha using pre-emergence treatment protocol under greenhouse conditions relative to untreated control; assay type: functional; in short: as §1
Portulaca oleracea [16] = assay: Herbicidal activity against Portulaca oleracea assessed as inhibition of fresh weed plant weights at 150 g ai/ha using pre-emergence treatment protocol under greenhouse conditions relative to untreated control; assay type: functional; in short: as §1
Echinochloa crus-galli [17] = assay: Herbicidal activity against Echinochloa crus-galli (barnyard grass) assessed as inhibition of fresh weed plant weights at 300 g ai/ha using pre-emergence treatment protocol under greenhouse conditions relative to untreated control; assay type: functional; in short: as §1
Echinochloa crus-galli [18] = assay: Herbicidal activity against Echinochloa crus-galli (barnyard grass) assessed as inhibition of fresh weed plant weights at 150 g ai/ha using pre-emergence treatment protocol under greenhouse conditions relative to untreated control; assay type: functional; in short: as §1
Digitaria sanguinalis [19] = assay: Herbicidal activity against Digitaria sanguinalis (hairy crabgrass) assessed as inhibition of fresh weed plant weights at 300 g ai/ha using pre-emergence treatment protocol under greenhouse conditions relative to untreated control; assay type: functional; in short: as §1
Digitaria sanguinalis [20] = assay: Herbicidal activity against Digitaria sanguinalis (hairy crabgrass) assessed as inhibition of fresh weed plant weights at 150 g ai/ha using pre-emergence treatment protocol under greenhouse conditions relative to untreated control; assay type: functional; in short: as §1
Eleusine indica [21] = assay: Herbicidal activity against Eleusine indica assessed as inhibition of fresh weed plant weights at 600 g ai/ha using pre-emergence treatment protocol under greenhouse conditions relative to untreated control; assay type: functional; in short: as §1
Eleusine indica [22] = assay: Herbicidal activity against Eleusine indica assessed as inhibition of fresh weed plant weights at 300 g ai/ha using pre-emergence treatment protocol under greenhouse conditions relative to untreated control; assay type: functional; in short: as §1
Eleusine indica [23] = assay: Herbicidal activity against Eleusine indica assessed as inhibition of fresh weed plant weights at 150 g ai/ha using pre-emergence treatment protocol under greenhouse conditions relative to untreated control; assay type: functional; in short: as §1
[24] = test system: Brassica rapa subsp. oleifera; assay: Toxicity against Brassica rapa subsp. oleifera var. JING GUAN 1 assessed as inhibition of fresh weed plant weights at 600 g ai/ha using pre-emergence treatment protocol under greenhouse conditions relative to untreated control; assay type: organism-based; conditions: in vivo, other; in short: as §1
[25] = test system: Brassica rapa subsp. oleifera; assay: Toxicity against Brassica rapa subsp. oleifera var. JING GUAN 1 assessed as inhibition of fresh weed plant weights at 300 g ai/ha using pre-emergence treatment protocol under greenhouse conditions relative to untreated control; assay type: organism-based; conditions: in vivo, other; in short: as §1
[26] = test system: Brassica rapa subsp. oleifera; assay: Toxicity against Brassica rapa subsp. oleifera var. JING GUAN 1 assessed as inhibition of fresh weed plant weights at 150 g ai/ha using pre-emergence treatment protocol under greenhouse conditions relative to untreated control; assay type: organism-based; conditions: in vivo, other; in short: as §1

Molecule `Cc1nn(CC(F)(F)F)c(CSC2=NOC(C)(C)C2)c1Cl` has an inhibition at 600 g/ha (Digitaria sanguinalis [1]) of 54%, an inhibition of growth (Portulaca oleracea [2]) of 75% and an inhibition at 600 g/ha (Echinochloa crus-galli [3]) of 81%. It also gave an inhibition of growth (Echinochloa crus-galli [4]) of 89%, an inhibition of growth (Echinochloa crus-galli [5]) of 88% and an inhibition of growth at 100000 µg/mL (Portulaca oleracea [6]) of 54%.
Work on `Cc1nn(CC(F)(F)F)c(CSC2=NOC(C)(C)C2)c1Br` yielded an inhibition at 600 g/ha (Digitaria sanguinalis [1]) of 74%, an inhibition of growth (Portulaca oleracea [2]) of 80% and an inhibition at 600 g/ha (Echinochloa crus-galli [3]) of 82%. The inhibition of growth (Echinochloa crus-galli [4]) was 86%, the inhibition of growth (Echinochloa crus-galli [5]) was 88% and the inhibition of growth at 100000 µg/mL (Portulaca oleracea [6]) was 54%.
`Cc1nn(CC(F)(F)F)c(CSC2=NOC(C)(C)C2)c1I` gave an inhibition at 600 g/ha (Digitaria sanguinalis [1]) of 54%, an inhibition of growth (Portulaca oleracea [2]) of 81% and an inhibition at 600 g/ha (Echinochloa crus-galli [3]) of 100%. The inhibition of growth (Echinochloa crus-galli [4]) was 86%, the inhibition of growth (Echinochloa crus-galli [5]) was 89% and the inhibition of growth at 100000 µg/mL (Portulaca oleracea [6]) was 62%.
`Cc1nn(CC(F)(F)F)c(CS(=O)(=O)C2=NOC(C)(C)C2)c1Br` gave an inhibition at 600 g/ha (Digitaria sanguinalis [1]) of 79%, an inhibition of growth (Portulaca oleracea [2]) of 80% and an inhibition at 600 g/ha (Echinochloa crus-galli [3]) of 100%. The inhibition of growth (Echinochloa crus-galli [4]) was 74%, the inhibition of growth (Echinochloa crus-galli [5]) was 81% and the inhibition of growth at 100000 µg/mL (Portulaca oleracea [6]) was 62%.
`Cc1nn(CC(F)(F)F)c(CS(=O)(=O)C2=NOC(C)(C)C2)c1I` was tested, and the inhibition at 600 g/ha (Digitaria sanguinalis [1]) was 90%, the inhibition of growth (Portulaca oleracea [2]) was 75% and the inhibition at 600 g/ha (Echinochloa crus-galli [3]) was 100%. It also gave an inhibition of growth (Echinochloa crus-galli [4]) of 63%, an inhibition of growth (Echinochloa crus-galli [5]) of 84% and an inhibition of growth at 100000 µg/mL (Portulaca oleracea [6]) of 62%.
With `CCc1cccc(C)c1N(C(=O)CCl)C(C)COC` (configuration not stated) [METOLACHOR] the Activity (Zea mays [7]) was 0%, the inhibition at 1404 g/ha (Convolvulus arvensis) was 47% and the inhibition at 1404 g/ha (Portulaca oleracea [8]) was 100%. For the same molecule, the inhibition at 1404 g/ha (Eleusine indica [9]) was 99%, the inhibition at 1404 g/ha (Echinochloa crus-galli [10]) was 100% and the inhibition at 1404 g/ha (Digitaria sanguinalis [11]) was 95%. The “inhibition (INH)” value (Zea mays [12]) was 2%, the “inhibition (INH)” value (Zea mays [13]) was 2% and the inhibition at 600 g/ha (Portulaca oleracea [14]) was 60%. It also gave an inhibition at 300 g/ha (Portulaca oleracea [15]) of 57%, an inhibition at 150 g/ha (Portulaca oleracea [16]) of 36% and an inhibition at 300 g/ha (Echinochloa crus-galli [17]) of 39%. For the same molecule, the inhibition at 150 g/ha (Echinochloa crus-galli [18]) was 25%, the inhibition at 300 g/ha (Digitaria sanguinalis [19]) was 76% and the inhibition at 150 g/ha (Digitaria sanguinalis [20]) was 43%. The inhibition at 600 g/ha (Eleusine indica [21]) was 97%, the inhibition at 300 g/ha (Eleusine indica [22]) was 98% and the inhibition at 150 g/ha (Eleusine indica [23]) was 84%. The inhibition at 600 g/ha (Digitaria sanguinalis [1]) was 90%, the inhibition of growth (Portulaca oleracea [2]) was 74% and the inhibition at 600 g/ha (Echinochloa crus-galli [3]) was 50%. For the same molecule, the “inhibition (INH)” value [24] was 11%, the “inhibition (INH)” value [25] was 9% and the “inhibition (INH)” value [26] was 0%. The inhibition of growth (Echinochloa crus-galli [4]) was 80%, the inhibition of growth (Echinochloa crus-galli [5]) was 88% and the inhibition of growth at 100000 µg/mL (Portulaca oleracea [6]) was 62%.
